In the library only some 2.3% were active in any assay of this set; here they are far more common.
SUMO1-SIM PPI: alters human SUMO1 binding to SIM partners; SUMO1 binding to a labelled peptide, TR-FRET, 1 h; inhibition, % at 20 µM; 360,000 compounds, 0.33% hits; AID 602429; in the data active = inhibition above about 37%
Scp-1 inhibitor: Scp-1 (human) phosphatase inhibition | Q9GZU7 | 340,000 compounds, 0.88% hits | inhibition, % at 20 µM | Recombinant Scp1, phosphopeptide, malachite green phosphate absorbance;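 active = inhibition above about 50% at 20 µM, limit read from the data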;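 note: plate controls were DMSO wells with enzyme for no effect and wells lacking enzyme for full effect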
Target sequence (Q9GZU7 76-261 limits assumed): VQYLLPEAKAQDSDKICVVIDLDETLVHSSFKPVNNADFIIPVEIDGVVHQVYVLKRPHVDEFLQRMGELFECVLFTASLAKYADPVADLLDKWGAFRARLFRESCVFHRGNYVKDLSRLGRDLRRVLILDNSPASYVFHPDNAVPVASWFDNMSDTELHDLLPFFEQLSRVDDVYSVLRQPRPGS
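Material – SCP-1 phosphatase catalytic domain, residues 76-261 · Buffer or medium – Acidic Tris acetate buffer with magnesium and detergent · Also added – Phospho 17-mer peptide substrate · Compound – single 20 µM dose, 1% DMSO · Times – 45 min room-temperature reaction, 5 min colour, 30 min stabiliser · Technique – Phosphate-binding colour reagent, absorbance read at 630 nm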
STEP block: blocks human striatal-enriched tyrosine phosphatase | 360,000 compounds, 0.25% hits | recombinant STEP, OMFP fluorogenic substrate, fluorescence | inhibition, % at 20 µM | P54829 | AID 588621;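 active = inhibition at 20 µM, scaled per plate between control wells, above about 37%, limit read from the data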;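 note: 0% = DMSO with enzyme and substrate and 100% = substrate only without enzyme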
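Also added – OMFP at 25 µM · Test system – STEP tyrosine phosphatase · Technique – FITC-channel fluorescence of OMFP product · Schedule – 20 min at room temperature, dark · Evaluation – control-normalized % inhibition with plate pattern correction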
DNMT1 block: inhibitors of human DNMT1. DNMT1 molecular beacon, Hinp1I cleavage, fluorescence. inhibition (reported as % activation of signal), % at 10 µM. 360,000 compounds, 0.83% hits; in the data active = inhibition above about 50%
LMPTP block: blocks human LMPTP phosphatase; recombinant LMPTP-A, OMFP fluorogenic substrate, fluorescence intensity; inhibition, % at 20 µM; AID 651560; 360,000 compounds, 0.22% hits;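 active = compounds that cut the enzyme signal by at least half of the control window in the single-dose screen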;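 note: plate controls were DMSO wells with enzyme plus substrate for no effect and substrate without enzyme for full effect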
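Assay system: LMPTP-A, protein tyrosine phosphatase of low molecular weight / Medium: pH 6.0 Bis-Tris buffer with DTT and Triton X-100 / Schedule: 50 min enzyme reaction at room temperature, protected from light / Measured by: endpoint fluorescence intensity from OMFP dephosphorylation / Read-out basis: % inhibition relative to no-enzyme and uninhibited control wells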
Rpn11 block: blocks the human proteasome subunit Rpn11. inhibition, % at 20 µM. human 26S proteasome, Ub4-pepOG fluorescence polarization; 20S core pre-blocked with epoxomicin. 360,000 compounds, 0.59% hits;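 active = inhibition at 20 µM, scaled to each plate's controls, above about 33%, limit read from the data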
Target sequence (O00487 whole entry, looked up): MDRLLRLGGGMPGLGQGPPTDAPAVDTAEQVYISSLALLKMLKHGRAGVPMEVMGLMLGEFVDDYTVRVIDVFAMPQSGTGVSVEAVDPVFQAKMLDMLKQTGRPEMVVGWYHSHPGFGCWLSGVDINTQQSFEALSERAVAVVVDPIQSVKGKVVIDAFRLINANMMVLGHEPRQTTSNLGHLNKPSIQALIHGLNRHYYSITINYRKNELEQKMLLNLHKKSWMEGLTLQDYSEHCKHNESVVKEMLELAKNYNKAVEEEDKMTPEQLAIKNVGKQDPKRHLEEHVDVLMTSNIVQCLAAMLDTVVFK
Scp-1 conf: confirmation of human Scp-1 phosphatase inhibitors; recombinant SCP-1 catalytic domain, phosphate release, malachite green absorbance; 2,500 compounds, 61% hits; AID 540281; inhibition, % at 20 µM; shares compounds with Scp-1 inhibitor;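 note: plate controls were DMSO with enzyme for no effect and buffer wells lacking enzyme for full effect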
Scp-1 MG ctr: counter-screen for Scp-1 inhibitors: colorimetric interference | shares compounds with Scp-1 inhibitor | Colorimetric interference counterscreen, malachite green absorbance 630 nm | apparent inhibition (interference), % at 20 µM | 2,500 tested, under 10 active | AID 540313;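 note: compounds added after enzyme reaction finished so only phosphate colour detection is probed; plate controls were DMSO wells with completed Scp-1 reaction for no effect and substrate wells lacking enzyme for full effect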
Scp1 DSF: Scp-1 (human) binding by thermal shift; shares compounds with Scp-1 inhibitor; Recombinant SCP1, Sypro Orange thermal shift Tm; thermal shift relative to vanadate control, % at 40 µM; 1,500 compounds, 25% hits;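 active = substances whose mean melting-temperature shift, as a percentage of the reference inhibitor's shift, reaches about 5.3%, limit read from the data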;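 note: 0% = Tm of DMSO wells and 100% = Tm with sodium orthovanadate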
* marks the source's active call; other numbers are inactive results; · = no result shown; ! = a repeat was not active.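 Rule for the calls, unless noted: active = inhibition of at least 30% at 20 µM; inactive = the rest.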

SMILES	SUMO1-SIM PPI	Scp-1 inhibitor	STEP block	DNMT1 block	LMPTP block	Rpn11 block	Scp-1 conf	Scp-1 MG ctr	others
CCOC(=O)N1CCN(C(=O)CSc2ncnc3ccccc23)CC1	-3	54*	-3	2	-1	-8	-27	-18
COC(=O)C1=C(COc2ccccc2)NC(=O)NC1c1ccc(Cl)cc1 (stereo unspecified)	·	22	·	·	·	·	·	·
C/C(=N\NC(=O)c1ccccc1O)c1ccc(NC(=O)c2ccccc2)cc1	-7	67*	36	1	11	-10	69*	-8	Scp1 DSF=3
CCn1c(SCC(=O)Nc2oc(C)c3c(C)n[nH]c(=O)c23)nc2sc(C)c(C)c2c1=O	-6	66*	1	0	-15	-9	-19	-13
CCCc1cc(SCC(=O)Nc2c(C)n(C)n(-c3ccccc3)c2=O)n2c(nc3ccccc32)c1C#N	·	98*	·	·	·	·	84*	-8	Scp1 DSF=-5
CC1(C(=O)NCc2ccco2)Cc2c(-c3cccc(C(N)=O)c3)ccnc2O1 (stereo unspecified)	6	·	0	3	-2	0	·	·
CCc1nc(SCC(=O)O)c(C#N)c2c1CCCC2	6	-8	2	6	0	2	·	·
CC(=O)c1cccc(NC(=O)N2C3CCCC2CC(NC(=O)C2CC2)C3)c1 (stereo unspecified)	-2	4	-1	2	-2	-3	·	·
O=C(Nc1nnc(CCc2ccccc2)s1)c1ccccc1	5	6	-1	2	-1	-6	·	·
Cn1c(=O)c2nc(-c3ccc(Cl)cc3Cl)oc2c2ccccc21	10	73*	16	34	89*	31	19	-23
CC1Nc2ncnc(N3CCc4ccccc4C3)c2N(Cc2ccc(Br)cc2)C1=O (stereo unspecified)	3	14	0	17	1	29	·	·
Cc1cc(C)n(CCNC(=O)C2CCC(=O)N(Cc3ccc(Cl)cc3)C2)n1 (stereo unspecified)	2	-3	-5	1	0	-1	·	·
O=c1[nH][nH]c(=O)c2cc([N+](=O)[O-])ccc12	-30	50*!	-4	-2	0	2	-12	-12
CC(C)[C@H](NS(=O)(=O)c1cccc(Cl)c1)C(=O)OCC(=O)NC(=O)CN1CCCC1=O	6	57*	18	38	9	-16	42*	-12	Scp1 DSF=-5
O=C(C[n+]1ccc(C(=O)c2ccccc2)cc1)Nc1ccccc1OC(F)F	-46	83*	-1	-2	-2	6	-3	0
Cc1ccc(S(=O)(=O)N2[C@@H](c3ccc(Br)cc3)C(C(=O)O)=CC[C@H]2c2cccc(Cl)c2)cc1	10	0	0	6	1	10	·	·
CCC(C)C(=O)Nc1nc2c(s1)C(=O)CC(C)(C)C2 (stereo unspecified)	1	-13	-1	2	-2	-4	·	·
Cc1ccc(/C=C2\SC(=S)N(CCC(=O)NNC(=O)c3ccc(O)cc3)C2=O)cc1	-10	-3	3	2	-3	18	·	·
COc1ccc(/C=C/c2ccc3ccccc3[n+]2C)cc1OC	-30	99*	0	-2	2	13	4	-6
Cc1cccc(/C=C(\C(=O)O)c2ccc(S(=O)(=O)N3CCCC3)s2)c1	0	93*	8	62*	14	-7	77*	-4	Scp1 DSF=1
Oc1ccc(/C=N/n2c(-c3ccccc3)n[nH]c2=S)cc1Br	2	-3	-4	3	-4	4	·	·
COc1ccc(CCNC(=O)CC(c2ccccc2)c2cccc(C)c2O)cc1OC (stereo unspecified)	4	-9	3	3	2	-1	·	·

Screening results as filed in PubChem.
